Test results taken from ChEMBL document CHEMBL1126594, “Studies directed toward the design of orally active renin inhibitors. 1. Some factors influencing the absorption of small peptides” (J Med Chem, 1993).
pIC50: −log10 of the molar value.

Legend:
[1] = Plasma level by the renin inhibition assay from samples taken at 10 minutes from portal circulation by administering 10 mg/kg intraduodenally to the rat
Renin = target: T1, Renin (Homo sapiens, UniProt P00797); test: Inhibition of human plasma renin at pH 7.4; assay type: cell-free
T1 sequence (P00797 whole entry): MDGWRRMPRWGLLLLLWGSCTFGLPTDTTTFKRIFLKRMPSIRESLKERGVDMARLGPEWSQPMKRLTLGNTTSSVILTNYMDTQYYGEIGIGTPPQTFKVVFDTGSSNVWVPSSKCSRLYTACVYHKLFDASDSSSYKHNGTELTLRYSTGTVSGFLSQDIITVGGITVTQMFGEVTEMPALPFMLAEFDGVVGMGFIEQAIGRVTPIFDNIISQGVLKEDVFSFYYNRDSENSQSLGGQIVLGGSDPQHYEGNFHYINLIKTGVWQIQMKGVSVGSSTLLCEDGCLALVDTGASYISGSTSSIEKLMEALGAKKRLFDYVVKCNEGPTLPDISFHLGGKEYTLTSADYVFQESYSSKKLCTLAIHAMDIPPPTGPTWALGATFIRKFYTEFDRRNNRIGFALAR
Summary of the method: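 Human plasma renin, pH 7.4; IC50 determined by the previously described method.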

[2] = Plasma level by the renin inhibition assay from samples taken at 10 minutes from systemic circulation by administering 10 mg/kg intraduodenally to the rat
[3] = Plasma level by the renin inhibition assay from samples taken at 30 minutes from systemic circulation by administering 10 mg/kg intraduodenally to the rat
[4] = Partition coefficient (logD7.4); details: octanol/water, pH 7.4
[5] = Plasma level by the renin inhibition assay from samples taken at 30 minutes from portal circulation by administering 10 mg/kg intraduodenally to the rat
[6] = Peak plasma drug level after intraduodenal administration at a dose 10 mg/kg from systemic circulation in salt-depleted cynomolgus monkeys using HPLC assay; assay type: ADME, organism-based, Macaca fascicularis; set-up: dose 10 mg/kg, route intraduodenal; details: cynomolgus monkey, read-out: Activity
Summary of the method: (§1)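 Salt-depleted cynomolgus monkeys, anesthetized, n = 4; 10 mg/kg intraduodenal in ethanol/HCl (110 mol %) diluted with aqueous hydroxypropyl methylcellulose (25% ethanol final, 10 mg/mL). 5-h experiment, systemic and portal sampling. Plasma (0.40 mL) mixed with 10% Na2CO3, extracted with ethyl acetate, assayed by HPLC; recoveries 75-85%. AUC as ng h/mL; mean ± SEM.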

[7] = Peak plasma drug level after intraduodenal administration at a dose 10 mg/kg from portal circulation in salt-depleted cynomolgus monkeys using HPLC assay; assay type: ADME, organism-based, Macaca fascicularis; set-up: dose 10 mg/kg, route intraduodenal; details: cynomolgus monkey, read-out: Activity; summary of the method: as §1
[8] = Integrated area under the plasma drug level-time curve after intraduodenal administration at a dose 10 mg/kg from portal circulation in salt-depleted cynomolgus monkeys using HPLC assay; assay type: ADME, organism-based, Macaca fascicularis; set-up: dose 10 mg/kg, route intraduodenal; details: cynomolgus monkey; summary of the method: as §1
[9] = Integrated area under the plasma drug level-time curve after intraduodenal administration at a dose 10 mg/kg from systemic circulation in salt-depleted cynomolgus monkeys using HPLC assay; assay type: ADME, organism-based, Macaca fascicularis; set-up: dose 10 mg/kg, route intraduodenal; details: cynomolgus monkey; summary of the method: as §1

SMILES | concentration at 10 min [1] | pIC50 (Renin) | concentration at 10 min [2] | concentration at 0.5 h [3] | logD [4] | concentration at 0.5 h [5] | Cmax [6] | Cmax [7] | AUC [8] | AUC [9]
CC(C)C[C@H](O)[C@H](O)[C@H](CC1CCCCC1)NC(=O)[C@H](Cc1c[nH]cn1)NC(=O)[C@@H](CC(=O)N1CCN(C)CC1)Cc1ccccc1 | 67 ng/mL | 8.27 | 63 ng/mL | 40 ng/mL | 1.66 | 30 ng/mL |  |  |  | 
CCN1C[C@@H]([C@H](O)[C@H](CC2CCCCC2)NC(=O)[C@H](Cc2c[nH]cn2)NC(=O)[C@H](Cc2ccc(OC)cc2)NC(=O)CC(C)(C)N)OC1=O | 140 ng/mL | 7.77 | 93 ng/mL | 110 ng/mL |  | 250 ng/mL |  |  |  | 
COc1ccc(C[C@H](NC(=O)N2CCN(C)CC2)C(=O)N[C@@H](Cc2cscn2)C(=O)N[C@@H](CC2CCCCC2)[C@@H](O)[C@@H](O)CC(C)C)cc1 |  | 6.92 |  |  |  |  |  |  |  | 
COc1ccc(C[C@H](NC(=O)C2CCN(C)CC2)C(=O)N[C@@H](Cc2cscn2)C(=O)N[C@@H](CC2CCCCC2)[C@@H](O)[C@@H](O)CC(C)C)cc1 | 1200 ng/mL | 6.77 | 160 ng/mL | 90 ng/mL | 3.03 | 770 ng/mL |  |  |  | 
CON(C)C[C@H](NC(=O)[C@@H](CC(=O)N1CCOCC1)Cc1ccccc1)C(=O)N[C@@H](CC1CCCCC1)[C@@H](O)[C@@H](O)CC(C)C | 3500 ng/mL | 7.06 | 340 ng/mL | 170 ng/mL | > 4.6 | 1400 ng/mL |  |  |  | 
CC(C)C[C@H](O)[C@H](O)[C@H](CC1CCCCC1)NC(=O)[C@H](CN(C)C)NC(=O)[C@@H](CC(=O)N1CCOCC1)Cc1ccccc1 |  | 6.68 |  |  |  |  |  |  |  | 
CC(C)C[C@H](O)[C@H](O)[C@H](CC1CCCCC1)NC(=O)[C@H](Cn1ccnc1)NC(=O)[C@@H](CC(=O)N1CCOCC1)Cc1ccccc1 |  | 7.03 |  |  | 3.79 |  |  |  |  | 
COc1ccc(C[C@H](NC(=O)CC(C)(C)N)C(=O)N[C@@H](Cc2cnc[nH]2)C(=O)N[C@@H](CC2CCCCC2)[C@@H](O)[C@@H](O)CC(C)C)cc1 | 1100 ng/mL |  | 170 ng/mL | 82 ng/mL |  | 540 ng/mL |  |  |  | 
CC(C)C[C@H](O)[C@H](O)[C@H](CC1CCCCC1)NC(=O)[C@H](Cc1c[nH]cn1)NC(=O)[C@@H](CC(=O)N1CCOCC1)Cc1ccccc1 | 190 ng/mL | 8.80 | 13 ng/mL | 11 ng/mL | 3.51 | 170 ng/mL |  |  |  | 
CC(C)C[C@H](O)[C@H](O)[C@H](CC1CCCCC1)NC(=O)[C@H](Cn1cccn1)NC(=O)[C@@H](CC(=O)N1CCN(C)CC1)Cc1ccccc1 | 2000 ng/mL | 7.74 | 86 ng/mL | 140 ng/mL | 4.39 | 2300 ng/mL |  |  |  | 
CC(C)C[C@H](O)[C@H](O)[C@H](CC1CCCCC1)NC(=O)[C@H](CN=[N+]=[N-])NC(=O)[C@@H](CC(=O)N1CCOCC1)Cc1ccccc1 |  | 7.96 |  |  | 4.1 |  |  |  |  | 
CC(C)C[C@H](O)[C@H](O)[C@H](CC1CCCCC1)NC(=O)[C@H](Cc1cn(C)cn1)NC(=O)[C@@H](CC(=O)N1CCOCC1)Cc1ccccc1 | 4900 ng/mL | 6.96 | 470 ng/mL | 320 ng/mL | 3.71 | 3300 ng/mL |  |  |  | 
CCN1C[C@@H]([C@H](O)[C@H](CC2CCCCC2)NC(=O)[C@H](Cc2cc[nH]n2)NC(=O)[C@@H](CC(=O)N2CCOCC2)Cc2ccccc2)OC1=O | 28 ng/mL |  | 7 ng/mL | 7 ng/mL | 2.49 | 58 ng/mL |  |  |  | 
COc1ccc(C[C@H](NC(=O)CC(C)(C)N)C(=O)N[C@@H](Cc2cccs2)C(=O)N[C@@H](CC2CCCCC2)[C@@H](O)[C@@H](O)CC(C)C)cc1 | 23 ng/mL | 7.07 | 9 ng/mL | 6 ng/mL |  | 23 ng/mL |  |  |  | 
CCCC[C@H](NC(=O)[C@@H](CC(=O)N1CCN(C)CC1)Cc1ccccc1)C(=O)N[C@@H](CC1CCCCC1)[C@@H](O)[C@@H](O)CC(C)C | 3200 ng/mL | 7.60 | 260 ng/mL | 650 ng/mL | > 4.5 | 4600 ng/mL |  |  |  | 
CCN1C[C@@H]([C@H](O)[C@H](CC2CCCCC2)NC(=O)[C@H](Cc2cscn2)NC(=O)[C@@H](CC(=O)N2CCOCC2)Cc2ccccc2)OC1=O | 1900 ng/mL |  | 320 ng/mL | 300 ng/mL | 2.83 | 1100 ng/mL | 360 ng/mL | 3200 ng/mL | 3800 ng·h/mL | 770 ng·h/mL
COc1ccc(C[C@H](NC(=O)CC(C)(C)N)C(=O)N[C@@H](Cc2cscn2)C(=O)N[C@@H](CC2CCCCC2)[C@@H](O)[C@@H](O)CC(C)C)cc1 | 93 ng/mL | 7.48 | 17 ng/mL | 13 ng/mL |  | 53 ng/mL |  |  |  | 
CCN1C[C@@H]([C@H](O)[C@H](CC2CCCCC2)NC(=O)[C@H](Cc2cccs2)NC(=O)[C@H](Cc2ccc(OC)cc2)NC(=O)CC(C)(C)N)OC1=O | 13 ng/mL | 7.16 | 16 ng/mL | 32 ng/mL |  | 45 ng/mL |  |  |  | 
CCN1C[C@@H]([C@H](O)[C@H](CC2CCCCC2)NC(=O)[C@H](Cc2cscn2)NC(=O)[C@H](Cc2ccc(OC)cc2)NC(=O)CC(C)(C)N)OC1=O | 880 ng/mL | 7.41 | 83 ng/mL | 24 ng/mL |  | 240 ng/mL |  |  |  | 
CC(C)C[C@H](NC(=O)[C@@H](CC(=O)N1CCN(C)CC1)Cc1ccccc1)C(=O)N[C@@H](CC1CCCCC1)[C@@H](O)[C@@H](O)CC(C)C | 880 ng/mL | 7.43 | 380 ng/mL | 620 ng/mL |  | 1200 ng/mL |  |  |  | 
CCN1C[C@@H]([C@H](O)[C@H](CC2CCCCC2)NC(=O)[C@H](Cc2cnc[nH]2)NC(=O)[C@@H](CC(=O)N2CCOCC2)Cc2ccccc2)OC1=O | 280 ng/mL |  | 55 ng/mL | 34 ng/mL |  | 390 ng/mL |  |  |  | 
CC(C)C[C@H](O)[C@H](O)[C@H](CC1CCCCC1)NC(=O)[C@H](Cc1cscn1)NC(=O)[C@H](Cc1ccccc1)N1CCOCC1 | 2600 ng/mL | 5.80 | 420 ng/mL | 890 ng/mL |  | 3300 ng/mL |  |  |  | 
CC(C)C[C@H](O)[C@H](O)[C@H](CC1CCCCC1)NC(=O)[C@H](Cc1cscn1)NC(=O)[C@@H](CC(=O)CN1CCOCC1)Cc1ccccc1 | 2500 ng/mL | 7.60 | 190 ng/mL | 380 ng/mL | 3.91 | 1800 ng/mL |  |  |  | 
CC(C)C[C@H](O)[C@H](O)[C@H](CC1CCCCC1)NC(=O)[C@H](Cc1cscn1)NC(=O)[C@@H](CC(=O)N1CCN(C)CC1)Cc1ccccc1 |  | 7.74 |  |  |  |  |  |  |  | 
CC(C)C[C@H](O)[C@H](O)[C@H](CC1CCCCC1)NC(=O)[C@H](Cc1ccn[nH]1)NC(=O)[C@@H](CC(=O)N1CCN(C)CC1)Cc1ccccc1 | 53 ng/mL | 8.55 | 21 ng/mL | 22 ng/mL | 4.02 | 27 ng/mL |  |  |  | 
CC(C)C[C@H](O)[C@H](O)[C@H](CC1CCCCC1)NC(=O)[C@H](Cc1cccs1)NC(=O)[C@@H](CC(=O)N1CCN(C)CC1)Cc1ccccc1 |  | 6.96 |  |  |  |  |  |  |  | 
CC(C)C[C@H](O)[C@H](O)[C@H](CC1CCCCC1)NC(=O)[C@H](Cc1ccn[nH]1)NC(=O)[C@@H](CC(=O)N1CCOCC1)Cc1ccccc1 |  | 8.46 |  |  |  |  |  |  |  | 
